Laboratory results as given in ChEMBL document CHEMBL2021883, “Amino acid, dipeptide and pseudodipeptide conjugates of ring-substituted 8-aminoquinolines: synthesis and evaluation of anti-infective, β-haematin inhibition and cytotoxic activities” (Eur J Med Chem, 2012).
In brackets after ≈: the same amount, converted by molar mass. Activity calls are given as the source filed them. Unless noted, the rule behind the calls is not given here.

Assays:
[1] = Selectivity index, ratio of IC50 for african green monkey Vero cells to IC50 for chloroquine-sensitive Plasmodium falciparum D6; format: toxicity, cell-based; conditions: Vero cells versus Plasmodium falciparum D6, read-out: Ratio IC50
[2] = tested on: Candida albicans; experiment: Fungicidal activity against Candida albicans at 20 ug/ml; format: functional, organism-based
Outline: (§1)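 Broth dilution antifungal testing followed the NCCLS reference method for yeasts, with 20 as the highest test concentration. MIC was the lowest concentration with no detectable growth. MFC was the lowest concentration killing the organism.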

[3] = Selectivity index, ratio of IC50 for african green monkey Vero cells to IC50 for chloroquine-resistant Plasmodium falciparum W2; format: toxicity, cell-based; conditions: Vero cells versus Plasmodium falciparum W2, read-out: Ratio IC50
[4] = tested on: Pichia kudriavzevii; experiment: Fungicidal activity against Candida krusei at 20 ug/ml; format: functional, organism-based; outline: as §1
[5] = tested on: Escherichia coli; experiment: Antimicrobial activity against Escherichia coli ATCC 35218 by CLSI method; format: functional, organism-based
[6] = tested on: Nakaseomyces glabratus; experiment: Antifungal activity against Candida glabrata; format: functional, organism-based
Outline: (§2)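 Yeasts and A. fumigatus were tested by broth microdilution following the NCCLS antifungal standards. The highest test concentration was 20.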

[7] = tested on: Plasmodium falciparum; experiment: Antimalarial activity against chloroquine-sensitive Plasmodium falciparum D6 assessed as plasmodial LDH activity; format: functional, organism-based
[8] = Inhibition of beta-hematin formation; format: functional
[9] = tested on: Staphylococcus aureus; experiment: Antimicrobial activity against Staphylococcus aureus ATCC 29213 by CLSI method; format: functional, organism-based
[10] = tested on: Leishmania donovani; experiment: Antileishmanial activity against Leishmania donovani promastigote by Alamar Blue assay; format: functional, organism-based
[11] = tested on: Staphylococcus aureus; experiment: Antimicrobial activity against methicillin-resistant Staphylococcus aureus ATCC 43300 by CLSI method; format: functional, organism-based
[12] = tested on: Aspergillus fumigatus; experiment: Antifungal activity against Aspergillus fumigatus; format: functional, organism-based; outline: as §2
[13] = tested on: Mycobacterium intracellulare; experiment: Antimicrobial activity against Mycobacterium intracellulare ATCC 23068 by Franzblau method; format: functional, organism-based
[14] = tested on: Pseudomonas aeruginosa; experiment: Antimicrobial activity against Pseudomonas aeruginosa ATCC 27853 by CLSI method; format: functional, organism-based
Outline: (§3)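 Antibacterial testing used CLSI/NCCLS broth dilution for aerobically growing bacteria, with 20 as the highest test concentration.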

[15] = tested on: Vero; experiment: Cytotoxicity against african green monkey Vero cells upto 23.8 […] by neutral dye assay; format: cell-based, Chlorocebus sabaeus
Outline: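 Vero monkey kidney cells were exposed to compound up to a highest concentration of 23.8, with viability read by neutral red uptake.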

[16] = tested on: Pichia kudriavzevii; experiment: Antifungal activity against Candida krusei at 20 ug/ml; format: functional, organism-based; outline: as §1
[17] = tested on: Candida albicans; experiment: Antifungal activity against Candida albicans at 20 ug/ml; format: functional, organism-based; outline: as §1
[18] = tested on: Plasmodium falciparum; experiment: Antimalarial activity against chloroquine-resistant Plasmodium falciparum W2 assessed as plasmodial LDH activity; format: functional, organism-based
[19] = tested on: Cryptococcus neoformans; experiment: Antifungal activity against Cryptococcus neoformans; format: functional, organism-based; outline: as §2
[20] = tested on: Mycobacterium intracellulare; experiment: Bactericidal activity against Mycobacterium intracellulare ATCC 23068 at 20 ug/ml by Franzblau method; format: functional, organism-based
[21] = tested on: Staphylococcus aureus; experiment: Antimicrobial activity against methicillin-resistant Staphylococcus aureus ATCC 43300 at 20 ug/ml by CLSI method; format: functional, organism-based
[22] = tested on: Escherichia coli; experiment: Bactericidal activity against Escherichia coli ATCC 35218 at 20 ug/ml by CLSI method; format: functional, organism-based; outline: as §3
[23] = tested on: Staphylococcus aureus; experiment: Bactericidal activity against methicillin-resistant Staphylococcus aureus ATCC 43300 at 20 ug/ml by CLSI method; format: functional, organism-based
Outline: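 MBC is the lowest concentration that kills the organism. 20 was the highest concentration tested.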

[24] = tested on: Escherichia coli; experiment: Antimicrobial activity against Escherichia coli ATCC 35218 at 20 ug/ml by CLSI method; format: functional, organism-based; outline: as §3
[25] = tested on: Mycobacterium intracellulare; experiment: Antimicrobial activity against Mycobacterium intracellulare ATCC 23068 at 20 ug/ml by Franzblau method; format: functional, organism-based
[26] = tested on: Pichia kudriavzevii; experiment: Antifungal activity against Candida krusei; format: functional, organism-based; outline: as §2
[27] = tested on: Plasmodium berghei; experiment: Antimalarial activity against Plasmodium berghei blood-schizont in mouse malaria model assessed as elimination of parasitemia at 25 mg/kg, po for 4 days for 4 days measured after 7 days; format: functional, organism-based; design: dose 25 mg/kg
Outline: (§4)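 P. berghei-infected mice, 6 per group, received compound orally once daily for 4 days at 10, 25, 50 or 100 mg/kg/day. "Active" meant all treated animals were parasitaemia-negative up to D+7. "Curative" meant complete parasite elimination with survival to D+60. Outcomes were recorded as cured/total.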

[28] = tested on: Plasmodium berghei; experiment: Antimalarial activity against Plasmodium berghei blood-schizont in mouse malaria model assessed as elimination of parasitemia at 10 mg/kg, po for 4 days for 4 days measured after 7 days; format: functional, organism-based; design: dose 10 mg/kg; outline: as §4
[29] = tested on: Plasmodium berghei; experiment: Antimalarial activity against Plasmodium berghei blood-schizont in mouse malaria model assessed as elimination of parasitemia at 50 mg/kg, po for 4 days for 4 days measured after 7 days; format: functional, organism-based; design: dose 50 mg/kg; outline: as §4
[30] = tested on: Plasmodium berghei; experiment: Antimalarial activity against Plasmodium berghei blood-schizont in mouse malaria model assessed as disease curative activity at 100 mg/kg, po after 60 days; format: functional; outline: as §4
[31] = Plasmodium falciparum, D6, read-out: IC50
[32] = Plasmodium falciparum, W2, read-out: IC50
[33] = Leishmania donovani, read-out: IC50

Structure (SMILES)	selectivity ratio [1]	Activity [2]	selectivity ratio [3]	Activity [5]	IC50 [7, 31] [µg/mL]	IC50 [8] [µM]	IC50 [10]	IC90 [10]	Activity [11]	Activity [12]	Activity [13]	Activity [14]	IC50 [15]	Activity [17]	IC50 [18, 32] [µg/mL]	IC50 [19] [µg/mL]	MFC [19] [µg/mL]	MIC [19] [µg/mL]	Activity [20]	Activity [22]	also measured
COc1cc(NC(C)CCCNC(=O)C[C@@H](NC(=O)[C@H](N)CCCN)C(=O)O)c2nc(C(C)(C)C)ccc2c1 (stereo not given in full)	> 9.5	inactive	> 7	inactive	2.5 (≈ 4.59 µM)	> 1000	Not Active	inactive	inactive	inactive	inactive	inactive	Non-toxic	inactive	3.4 (≈ 6.24 µM)	4.86 (≈ 8.92 µM)	10 (≈ 18.4 µM)	10 (≈ 18.4 µM)	–	–	Activity [4]: inactive; IC50 [6]: 13.7 µg/mL (≈ 25.1 µM); MFC [6]: 20 µg/mL (≈ 36.7 µM); MIC [6]: 20 µg/mL (≈ 36.7 µM); Activity [9]: inactive; Activity [16]: inactive
COc1cc(NC(C)CCCNC(=O)[C@@H](CCCN)NC(=O)[C@H](N)CCCN)c2nc(C(C)(C)C)ccc2c1 (stereo not given in full)	> 5	inactive	> 7.21	inactive	4.76 (≈ 8.75 µM)	39	–	–	inactive	inactive	–	inactive	Non-toxic	inactive	3.3 (≈ 6.07 µM)	3.5 (≈ 6.44 µM)	5 (≈ 9.2 µM)	5 (≈ 9.2 µM)	inactive	inactive	Activity [21]: inactive; IC90 ([10]; Leishmania donovani): 38 µg/mL (≈ 69.9 µM); IC50 [10, 33]: 20 µg/mL (≈ 36.8 µM); IC50 [13]: 10 µg/mL (≈ 18.4 µM); MIC [13]: 20 µg/mL (≈ 36.8 µM); Activity [23]: inactive; Activity [24]: inactive
COc1cc(NC(C)CCCNC(=O)[C@@H](CCCNC(=N)N)NC(=O)[C@H](N)CCCNC(=N)N)c2nc(C(C)(C)C)ccc2c1 (stereo not given in full)	–	inactive	–	inactive	–	> 1000	–	–	–	inactive	inactive	inactive	Non-toxic	inactive	–	3.55 (≈ 5.65 µM)	10 (≈ 15.9 µM)	10 (≈ 15.9 µM)	inactive	inactive	IC50 [6]: 12.4 µg/mL (≈ 19.8 µM); MFC [6]: 20 µg/mL (≈ 31.9 µM); MIC [6]: 20 µg/mL (≈ 31.9 µM); IC50 [7]: Not Active; Activity [25]: inactive; IC50 [9]: 11.2 µg/mL (≈ 17.8 µM); MBC [9]: 20 µg/mL (≈ 31.9 µM); MIC [9]: 20 µg/mL (≈ 31.9 µM); IC90 ([10]; Leishmania donovani): 34 µg/mL (≈ 54.2 µM); IC50 [10, 33]: 20 µg/mL (≈ 31.9 µM); IC50 [26]: 7.08 µg/mL (≈ 11.3 µM); MFC [26]: 10 µg/mL (≈ 15.9 µM); MIC [26]: 10 µg/mL (≈ 15.9 µM); IC50 [11]: 5.96 µg/mL (≈ 9.49 µM); MBC [11]: 20 µg/mL (≈ 31.9 µM); MIC [11]: 10 µg/mL (≈ 15.9 µM); IC50 [18]: Not Active; Activity [24]: inactive
COc1cc(NC(C)CCCNC(=O)[C@H](CCCCN)NC(=O)[C@@H](N)CCCCN)c2ncccc2c1 (stereo not given in full)	> 11.9	inactive	> 8.5	inactive	2 (≈ 3.88 µM)	618	Not Active	inactive	inactive	inactive	inactive	inactive	Non-toxic	inactive	2.8 (≈ 5.43 µM)	7 (≈ 13.6 µM)	20 (≈ 38.8 µM)	10 (≈ 19.4 µM)	–	–	Activity [27]: Active; Activity [9]: inactive; Activity [28]: Active; Activity [29]: Active; Activity [30]: 100%
COc1cc(NC(C)CCCNC(=O)C[C@H](NC(=O)[C@@H](N)CCCCN)C(=O)O)c2nc(C(C)(C)C)ccc2c1 (stereo not given in full)	> 6.2	inactive	> 8.5	–	3.8 (≈ 6.8 µM)	131	–	–	inactive	inactive	inactive	inactive	Non-toxic	inactive	2.8 (≈ 5.01 µM)	3.5 (≈ 6.26 µM)	5 (≈ 8.95 µM)	5 (≈ 8.95 µM)	inactive	inactive	IC50 [5]: 15 µg/mL (≈ 26.8 µM); MIC [5]: 20 µg/mL (≈ 35.8 µM); Activity [25]: inactive; Activity [21]: inactive; IC90 ([10]; Leishmania donovani): 31 µg/mL (≈ 55.5 µM); IC50 [10, 33]: 9.4 µg/mL (≈ 16.8 µM); Activity [23]: inactive
COc1cc(NC(C)CCCNC(=O)C[C@H](NC(=O)[C@@H](N)CCCNC(=N)N)C(=O)O)c2nc(C(C)(C)C)ccc2c1 (stereo not given in full)	> 7.2	inactive	> 8.5	–	3.3 (≈ 5.62 µM)	115	Not Active	inactive	inactive	inactive	inactive	inactive	Non-toxic	inactive	2.8 (≈ 4.77 µM)	15 (≈ 25.6 µM)	20 (≈ 34.1 µM)	20 (≈ 34.1 µM)	inactive	inactive	IC50 [5]: 15 µg/mL (≈ 25.6 µM); Activity [25]: inactive; Activity [21]: inactive; Activity [23]: inactive; Activity [24]: inactive
